Data set [1] in a line: Cytotoxicity against African green monkey Vero cells assessed as reduction in cell viability incubated for 72 hrs by MTT assay. Format: cell-based. To be noted: chlorocebus sabaeus. The procedure, abridged:
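Vero cells exposed to mangiferin 31.25–500 μg/mL for 72 h at 37 °C, 5% CO2. Viability read by MTT as At/Ac × 100 versus untreated cells; CC50 from linear regression.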
For orientation: Tetrazolium assays rely on reduction of a dye to a coloured formazan, in cell work by metabolically active cells.

In data set [2] the test system is Human alphaherpesvirus 1. Put plainly: Antiviral activity against ACV-resistant Herpes simplex virus 1 AR-29 infected in African green monkey Vero cells assessed as inhibition of viral infection at 6.25 ug/ml measured after 72 hrs by crystal violet staining based plaque reduction assay relative to control. The following applies: Human alphaherpesvirus 1, AR-29, Vero. Format: functional. The procedure, abridged:
(§1)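 Plaque reduction in Vero cells. Mangiferin at 3.12, 6.25, 12.5 or 25 μg/mL is added at infection (0 h) with HSV-1 (10^5 PFU/mL). Agarose overlay with 25 mM MgCl2, 72 h at 37 °C/5% CO2, 20% formaldehyde fix, 0.5% crystal violet stain. %VI is taken against virus control. IC50 comes from linear regression of inhibition curves. Triplicate independent experiments.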

Data set [3] deals with Human alphaherpesvirus 1. Put plainly: Antiviral activity against ACV-resistant Herpes simplex virus 1 AR-29 infected in African green monkey Vero cells assessed as inhibition of viral infection at 12.5 ug/ml measured after 72 hrs by crystal violet staining based plaque reduction assay relative to control. Format: functional. The following applies: Human alphaherpesvirus 1, AR-29, Vero. The procedure, abridged: as §1

Data set [4] relates to Human alphaherpesvirus 1. Put plainly: Antiviral activity against ACV-sensitive Herpes simplex virus 1 KOS infected in African green monkey Vero cells assessed as inhibition of viral infection at 6.25 ug/ml measured after 72 hrs by crystal violet staining based plaque reduction assay relative to control. Format: functional. The following applies: Human alphaherpesvirus 1, strain KOS. The procedure, abridged:
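Vero monolayers infected with HSV-1 KOS (10^5 PFU/mL) with mangiferin (3.12, 6.25, 12.5, 25 μg/mL) added at infection (0 h). Overlay of nutrient agarose with 25 mM MgCl2; plaques counted after 72 h at 37 °C, 5% CO2, fixed in 20% formaldehyde/PBS and stained with 0.5% crystal violet. %VI versus virus control; triplicate experiments.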

The subject of data set [5] is Human alphaherpesvirus 1. Put plainly: Antiviral activity against ACV-sensitive Herpes simplex virus 1 KOS infected in African green monkey Vero cells assessed as inhibition of viral infection at 12.5 ug/ml measured after 72 hrs by crystal violet staining based plaque reduction assay relative to control. The class given is functional. To be noted: Human alphaherpesvirus 1, strain KOS. The procedure, abridged:
as §1
In general terms: Plaque reduction counts the foci of infection that form in a cell layer.

For data set [6], the system named is Human alphaherpesvirus 1. Put plainly: Antiviral activity against ACV-resistant Herpes simplex virus 1 AR-29 infected in African green monkey Vero cells assessed as suppression of viral replication by measuring reduction in ICP4 production at 12.5 ug/ml measured after 24 hrs by immunofluorescence assay relative to control. The class given is functional. Further details: scale not given: the % may be the effect or the level left. The procedure, abridged:
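Vero cells on coverslips, infected with HSV-1 AR-29 and given mangiferin (1.56–12.5 μg/mL) at 0 h. At 24 h they are acetone-fixed (−20 °C, 20 min) and blocked with 2% skim milk. Stained with mouse anti-ICP4 and FITC anti-mouse IgG. 100 cells per coverslip are scored by fluorescence microscopy, inhibition relative to infected untreated cells. Duplicate experiments.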

In data set [7] the test system is Human alphaherpesvirus 1. Description: Antiviral activity against ACV-sensitive Herpes simplex virus 1 KOS infected in male Balb/c mouse assessed as reduction in vesicles at 0.7% w/w applied topically 5 times a day at 3 hrs interval for 10 days measured on day 2 post infection. The class given is functional, organism-based. To be noted: strain KOS. The procedure, abridged:
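Balb/c mice (5 weeks, 22–27 g; six per group, sexes tested separately) had the right mid-flank depilated under i.p. anaesthesia and needle-scarified 24 h later. They were inoculated with 70 μL HSV-1 KOS (10^5 PFU/mL). From 4 h post-infection, O/W emulsion with 0.7% w/w mangiferin or ACV cream (50 mg/g) was applied topically 5 times daily for 10 days. Lesions were scored daily.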

Data set [8] relates to Human alphaherpesvirus 1. Put plainly: Virucidal activity against ACV-sensitive Herpes simplex virus 1 KOS infected in African green monkey Vero cells assessed as inhibition of viral inhibition at 25 ug/mL measured after 1 hr by plaque reduction assay relative to control. To be noted: Human alphaherpesvirus 1, strain KOS. The class given is functional. The procedure, abridged: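 HSV-1 KOS suspension incubated with mangiferin (3.12–25 μg/mL) 1 h at 37 °C, then put on Vero cells for plaque reduction: agarose overlay with MgCl2, 72 h, crystal violet staining. %VI against virus control; triplicate independent experiments.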

Data set [9] has as its system Human alphaherpesvirus 1. Description: Antiviral activity against ACV-sensitive Herpes simplex virus 1 KOS infected in African green monkey Vero cells assessed as inhibition of viral adsorption at 25 ug/mL preincubated for 30 mins and measured after 1 hr by plaque reduction assay. Format: functional, organism-based. To be noted: strain KOS. The procedure, abridged:
(§2)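 Vero cells pre-chilled 30 min at 4 °C, then given mangiferin (3.12–25 μg/mL) together with HSV-1 KOS (10^5 PFU/mL); 1 h adsorption at 4 °C, then plaque reduction: agarose/DMEM overlay with 25 mM MgCl2, 72 h at 37 °C, formaldehyde fixation, crystal violet stain. %VI = 1 − PFU treated/PFU virus control; triplicate independent experiments.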

Data set [10] relates to Human alphaherpesvirus 1. Put plainly: Antiviral activity against ACV-sensitive Herpes simplex virus 1 KOS infected in African green monkey Vero cells assessed as inhibition of viral adsorption at 3.12 ug/mL preincubated for 30 mins and measured after 1 hr by plaque reduction assay relative to control. The class given is functional. To be noted: Human alphaherpesvirus 1, strain KOS. The procedure, abridged:
as §2

Data set [11] in a line: Toxicity in Balb/c mouse infected with ACV-sensitive Herpes simplex virus 1 KOS assessed as effect on body weight at 0.7% w/w applied topically 5 times a day at 3 hrs interval for 10 days measured on day 10 post infection. To be noted: in vivo, topical_or_ocular.
Data set [12] is described as follows: Toxicity in Balb/c mouse infected with ACV-resistant Herpes simplex virus 1 AR-29 assessed as effect on body weight at 0.7% w/w applied topically 5 times a day at 3 hrs interval for 10 days measured on day 10 post infection. The following applies: in vivo, topical_or_ocular.
Data set [13] can be described thus: Toxicity in Balb/c mouse infected with ACV-resistant Herpes simplex virus 1 AR-29 assessed as death at 0.7% w/w applied topically 5 times a day at 3 hrs interval for 10 days measured on day 10 post infection. The following applies: in vivo, topical_or_ocular.
The subject of data set [14] is Human alphaherpesvirus 1. Description: Antiviral activity against ACV-resistant Herpes simplex virus 1 AR-29 infected in male Balb/c mouse assessed as change in dermis thickness at 0.7% w/w applied topically 5 times a day at 3 hrs interval for 10 days measured on day 10 post infection by H and E staining based histological analysis. Format: functional, organism-based.

Data set [15] deals with Human alphaherpesvirus 1. Put plainly: Antiviral activity against ACV-resistant Herpes simplex virus 1 AR-29 infected in male Balb/c mouse assessed as change in epidermis thickness at 0.7% w/w applied topically 5 times a day at 3 hrs interval for 10 days measured on day 10 post infection by H and E staining based histological analysis. Format: functional, organism-based.

In data set [16] the test system is Human alphaherpesvirus 1. Description: Antiviral activity against ACV-sensitive Herpes simplex virus 1 KOS infected in male Balb/c mouse assessed as change in dermis thickness at 0.7% w/w applied topically 5 times a day at 3 hrs interval for 10 days measured on day 10 post infection by H and E staining based histological analysis. The following applies: strain KOS.

In data set [17] the test system is Human alphaherpesvirus 1. Description: Antiviral activity against ACV-sensitive Herpes simplex virus 1 KOS infected in male Balb/c mouse assessed as change in epidermis thickness at 0.7% w/w applied topically 5 times a day at 3 hrs interval for 10 days measured on day 10 post infection by H and E staining based histological analysis. To be noted: strain KOS.

The record followed here is ChEMBL document CHEMBL4610063, “Mangiferin: A promising natural xanthone from Mangifera indica for the control of acyclovir - resistant herpes simplex virus 1 infection” (Bioorg Med Chem, 2020).

SMILES strings stand for the structures. Active and inactive are the calls of the source. No cut-off for these calls is given here.

With `O=c1c2cc(O)c(O)cc2oc2cc(O)c([C@@H]3O[C@H](CO)[C@@H](O)[C@H](O)[C@H]3O)c(O)c12` [MANGIFERIN], the CC50 at 72 h in data set [1] was greater than 500 µg/mL. Also, the inhibition at 6.25 µg/mL in [2] was found to be 94.4%; in [4], 93.9%. Also, the inhibition at 12.5 µg/mL in [3] and in data set [5] was 100% throughout. Moreover, the Activity in data set [6] was 54.1%; in data set [11] it was “Non-Toxic”; in [12], “Non-Toxic”; in [13], “Non-Toxic”. For the same compound, the result in [7], in data set [14], in data set [15], in [16] and in data set [17] was inactive. Besides, the inhibition at 25 µg/mL in data set [8] was found to be 74.8%. Further, the inhibition entry in [9] was “Active”. The inhibition at 3.12 µg/mL in [10] stood at 29.2%.

Broadly, the CC50 is the concentration giving 50% cytotoxicity. One may read the inhibition as the drop in the measured response relative to a control, in per cent.
